Results taken from ChEMBL document CHEMBL1144153, “Conjugates of the fungal cytotoxin illudin M with improved tumour specificity” (Bioorg Med Chem, 2008).
The source made the active and inactive calls. The calls are words filed in the database; no cut-off is given here.

Experiments:
HFF = test: Induction of apoptosis in HFF cells assessed as sub-diploid DNA content at 1 uM after 120 hrs by FACS relative to control; format: cell-based; details: human
Outline: (§1)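 Panc-1 and HT-29 cells (RPMI-1640) or foreskin fibroblasts (DMEM), 10% FCS, 37 °C, were compound-treated. Supernatants were pooled with PBS-washed, trypsinised cells, then lysed in hypotonic 0.1% sodium citrate / 0.1% Triton X-100 with 50 µg/mL propidium iodide. Flow cytometry scored the sub-diploid nuclear fraction as apoptotic, relative to untreated controls. Means of three independent experiments.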

PANC-1 [1] = test: Cytotoxicity against human PANC1 cells up to 10 uM by trypan blue exclusion assay; format: functional, cell-based
Outline: (§2)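 Cells grown in RPMI-1640 with 10% FCS, penicillin and streptomycin at 37 °C, 5% CO2. Exposed to 0.01–10 µM for up to 120 h (24–120 h time course). Harvested, stained with Trypan blue, and unstained cells counted in a Neubauer chamber. Counts expressed relative to untreated controls (100%). Means of three independent experiments.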

HT-29 [2] = test: Cytotoxicity against human HT-29 cells up to 10 uM by trypan blue exclusion assay; format: functional, cell-based; outline: as §2
[3] = Cytotoxicity against HFF cells assessed as viable cells at 1 uM after 48 hrs by trypan blue exclusion assay relative to control; format: cell-based; details: human, read-out: Activity
Outline: (§3)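 Panc-1 and HT-29 cells were grown in RPMI-1640, and foreskin fibroblasts in DMEM, each with 10% FCS plus penicillin/streptomycin at 37 °C and 5% CO2. Cells were exposed to compound (0.01–10 µM range) for up to 120 h, harvested and stained with Trypan blue. Unstained cells were counted in a Neubauer chamber relative to untreated controls (100%). Means of three independent experiments ± SD.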

[4] = Cytotoxicity against HFF cells assessed as viable cells at 1 uM after 120 hrs by trypan blue exclusion assay relative to control; format: cell-based; details: human, read-out: Activity; outline: as §3
PANC-1 [5] = test: Induction of apoptosis in human PANC1 cells assessed as sub-diploid DNA content at 1 uM after 120 hrs by FACS relative to control; format: functional; outline: as §1
HT-29 [6] = test: Induction of apoptosis in human HT-29 cells assessed as sub-diploid DNA content at 1 uM after 120 hrs by FACS relative to control; format: functional; outline: as §1
PANC-1 [7] = test: Cytotoxicity against human PANC1 cells assessed as viable cells at 1 uM after 48 hrs by trypan blue exclusion assay relative to control; format: functional; details: PANC-1, 48 h, read-out: Activity; outline: as §3
HT-29 [8] = test: Cytotoxicity against human HT-29 cells assessed as viable cells at 1 uM after 48 hrs by trypan blue exclusion assay relative to control; format: functional; details: HT-29, 48 h, read-out: Activity; outline: as §3
PANC-1 [9] = test: Cytotoxicity against human PANC1 cells assessed as viable cells at 1 uM after 120 hrs by trypan blue exclusion assay relative to control; format: functional; details: PANC-1, 120 h, read-out: Activity; outline: as §3
HT-29 [10] = test: Cytotoxicity against human HT-29 cells assessed as viable cells at 1 uM after 120 hrs by trypan blue exclusion assay relative to control; format: functional; details: HT-29, 120 h, read-out: Activity; outline: as §3
HT-29 [11] = test: Induction of apoptosis in human HT-29 cells assessed as sub-diploid DNA content at 1 uM after 96 hrs by FACS relative to control; format: functional; outline: as §1
PANC-1 [12] = test: Induction of apoptosis in human PANC1 cells assessed as sub-diploid DNA content at 1 uM after 96 hrs by FACS relative to control; format: functional; outline: as §1
MCF7 = test: Antiproliferative activity against human MCF7 cells at 1 to 10 uM after 24 to 48 hrs by MTT assay; format: functional
MDA-MB-231 = test: Antiproliferative activity against human MDA-MB-231 cells at 1 to 10 uM after 24 to 48 hrs by MTT assay; format: functional
PANC-1 [13] = test: Induction of apoptosis in human PANC1 cells assessed as sub-diploid DNA content at 0.1 uM by FACS; format: functional, cell-based; outline: as §1

| SMILES | Activity (HFF) | Activity (PANC-1 [1]) | Activity (HT-29 [2]) | viability at 48 h, 1 µM [3] | viability at 120 h, 1 µM [4] | Activity (PANC-1 [5]) | Activity (HT-29 [6]) | viability at 1 µM (PANC-1 [7]) | viability at 1 µM (HT-29 [8]) | viability at 1 µM (PANC-1 [9]) | viability at 1 µM (HT-29 [10]) | Activity (HT-29 [11]) | Activity (PANC-1 [12]) | Activity (MCF7) | Activity (MDA-MB-231) | Activity (PANC-1 [13]) |
| --- | --- | --- | --- | --- | --- | --- | --- | --- | --- | --- | --- | --- | --- | --- | --- | --- |
| CC1=C2C(=CC(C)(C)[C@@H]2OC(=O)c2ccc(-c3ccc(C(=O)O[C@@H]4C5=C(C)C6(CC6)[C@@](C)(O)C(=O)C5=CC4(C)C)cn3)nc2)C(=O)[C@](C)(O)C12CC2 | 14.3% | Active | Active | 62% | 47.8% | – | – | – | – | – | – | – | – | – | – | – |
| CC1=C2C(=CC(C)(C)[C@@H]2OC(=O)C2C3CCC(O3)C2C(=O)O[C@@H]2C3=C(C)C4(CC4)[C@@](C)(O)C(=O)C3=CC2(C)C)C(=O)[C@](C)(O)C12CC2 (stereo partly drawn) [BIS(ILLUDINYL M) ENDOTHALLATE] | 33.1% | Active | Active | – | 49.3% | 74% | 52.9% | 33% | 26% | 6.4% | 3% | – | – | – | – | – |
| CC/C=C\C/C=C\C/C=C\C/C=C\C/C=C\C/C=C\CCC(=O)O[C@@H]1C2=C(C)C3(CC3)[C@@](C)(O)C(=O)C2=CC1(C)C [DOCOSAHEXAENOYL ILLUDIN M] | 4.4% | – | – | – | 80% | 2.6% | 1.9% | – | – | 103% | 111% | <10% | <10% | – | – | – |
| CC1=C(CO)C2=C(C)C3(CC3)[C@@](C)(O)C(=O)C2=C1 [IROFULVEN] | – | – | – | – | – | – | – | – | – | – | – | – | – | 70% | 70% | – |
| CC1=C2C(=CC(C)(C)[C@@H]2OC(=O)CCCc2ccc(N(CCCl)CCCl)cc2)C(=O)[C@](C)(O)C12CC2 | 9.5% | – | – | – | 47.5% | 36.8% | 6% | – | – | 20% | 42.7% | <10% | <10% | – | – | – |
| CC1=C2C(=CC(C)(C)[C@@H]2O)C(=O)[C@](C)(O)C12CC2 [ILLUDIN M] | 88.9% | – | – | 39% | 28.1% | 86% | 47.9% | 42% | 26% | 12.3% | 3.8% | – | – | – | – | Active |
